In ChEMBL document CHEMBL1833943, “Synthesis and structure-activity relationships of varied ether linker analogues of the antitubercular drug (6S)-2-nitro-6-{[4-(trifluoromethoxy)benzyl]oxy}-6,7-dihydro-5h-imidazo[2,1-b][1,3]oxazine (PA-824)” (J Med Chem, 2011):
Converted amounts (≈) assume the structure as drawn.

Experiments:
[1] = test system: Mycobacterium tuberculosis; test: Antituberculosis activity against Mycobacterium tuberculosis H37Rv under aerobic conditions by microplate alamar blue assay; format: functional
[2] = test system: Mycobacterium tuberculosis; test: Antituberculosis activity against Mycobacterium tuberculosis H37Rv under anaerobic conditions by fluorescence based low-oxygen-recovery assay; format: functional
[3] = Aqueous solubility of the compound in water at pH 7 by HPLC analysis; format: physicochemical
In short: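 Solubility measured in water at pH 7 and 20 °C, quantified by HPLC.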

| Compound | MIC [1] | MIC [2] | solubility [3] |
| --- | --- | --- | --- |
| O=[N+]([O-])c1cn2c(n1)OC[C@@H](OCC#Cc1ccc(-c3ccc(C(F)(F)F)cc3)cc1)C2 | 0.22 µM (≈ 0.0975 µg/mL) | 0.86 µM (≈ 0.381 µg/mL) |  |
| O=[N+]([O-])c1cn2c(n1)OC[C@@H](Oc1ccc(C(F)(F)F)cn1)C2 | 2.9 µM (≈ 0.958 µg/mL) | 16 µM (≈ 5.28 µg/mL) |  |
| O=[N+]([O-])c1cn2c(n1)OC[C@@H](OCCCc1ccc(OCc3ccccc3)cc1)C2 | 0.5 µM (≈ 0.205 µg/mL) | 3.7 µM (≈ 1.51 µg/mL) | 3.8 µg/mL (≈ 9.28 µM) |
| O=[N+]([O-])c1cn2c(n1)OC[C@@H](OCCOc1ccc(OCc3ccccc3)cc1)C2 | 0.085 µM (≈ 0.035 µg/mL) | 5.5 µM (≈ 2.26 µg/mL) | 1.7 µg/mL (≈ 4.13 µM) |
| O=[N+]([O-])c1cn2c(n1)OC[C@@H](OCCCc1ccc(-c3ccc(F)cc3)cc1)C2 | 0.045 µM (≈ 0.0179 µg/mL) | 0.92 µM (≈ 0.366 µg/mL) |  |
| O=[N+]([O-])c1cn2c(n1)OC[C@@H](OCCCc1ccc(-c3ccc(C(F)(F)F)nc3)cc1)C2 | 0.07 µM (≈ 0.0314 µg/mL) | 1.9 µM (≈ 0.852 µg/mL) |  |
| O=[N+]([O-])c1cn2c(n1)OC[C@@H](OCCCc1ccc(-c3ccc(C(F)(F)F)cn3)cc1)C2 | 0.055 µM (≈ 0.0247 µg/mL) | 3 µM (≈ 1.35 µg/mL) |  |
| O=[N+]([O-])c1cn2c(n1)OC[C@@H](OCCOc1ccc(-c3ccc(F)cc3)cc1)C2 | 0.04 µM (≈ 0.016 µg/mL) | 3.4 µM (≈ 1.36 µg/mL) |  |
| O=[N+]([O-])c1cn2c(n1)OC[C@@H](OCCOc1ccc(-c3ccc(C(F)(F)F)cc3)cc1)C2 | 0.04 µM (≈ 0.018 µg/mL) | 104 µM (≈ 46.7 µg/mL) |  |
| O=[N+]([O-])c1cn2c(n1)OC[C@@H](OCCOc1ccc(-c3ccc(C(F)(F)F)nc3)cc1)C2 | 0.025 µM (≈ 0.0113 µg/mL) | 4.1 µM (≈ 1.85 µg/mL) |  |
| O=[N+]([O-])c1cn2c(n1)OC[C@@H](OCCOc1ccc(-c3ccc(F)cc3)cn1)C2 | 0.02 µM (≈ 0.00801 µg/mL) | 2.4 µM (≈ 0.961 µg/mL) |  |
| O=[N+]([O-])c1cn2c(n1)OC[C@@H](OCCOc1ccc(-c3ccc(C(F)(F)F)cc3)cn1)C2 | 0.02 µM (≈ 0.00901 µg/mL) | 3 µM (≈ 1.35 µg/mL) |  |
| O=[N+]([O-])c1cn2c(n1)OC[C@@H](OCCOc1ccc(-c3ccc(C(F)(F)F)nc3)cn1)C2 | 0.22 µM (≈ 0.0993 µg/mL) | 10 µM (≈ 4.51 µg/mL) |  |
| O=[N+]([O-])c1cn2c(n1)OC[C@@H](OCCOc1ncc(-c3ccc(F)cc3)cn1)C2 | 0.13 µM (≈ 0.0522 µg/mL) | 13 µM (≈ 5.22 µg/mL) |  |
| O=[N+]([O-])c1cn2c(n1)OC[C@@H](OCCOc1ncc(-c3ccc(C(F)(F)F)cc3)cn1)C2 | 0.12 µM (≈ 0.0542 µg/mL) | 5.4 µM (≈ 2.44 µg/mL) |  |
| O=[N+]([O-])c1cn2c(n1)OC[C@@H](OCCOc1ncc(-c3ccc(C(F)(F)F)nc3)cn1)C2 | 0.63 µM (≈ 0.285 µg/mL) | 56 µM (≈ 25.3 µg/mL) |  |
| O=[N+]([O-])c1cn2c(n1)OC[C@@H](OC/C=C/c1ccc(-c3ccc(F)cc3)cc1)C2 | 0.09 µM (≈ 0.0356 µg/mL) | 3.1 µM (≈ 1.23 µg/mL) |  |

| Compound | MIC [1] | MIC [2] | solubility [3] |
| --- | --- | --- | --- |
| O=[N+]([O-])c1cn2c(n1)OC[C@@H](OC/C=C/c1ccc(-c3ccc(C(F)(F)F)cc3)cc1)C2 | 0.045 µM (≈ 0.02 µg/mL) | 43 µM (≈ 19.2 µg/mL) |  |
| O=[N+]([O-])c1cn2c(n1)OC[C@@H](OC/C=C/c1ccc(-c3ccc(C(F)(F)F)nc3)cc1)C2 | 0.02 µM (≈ 0.00893 µg/mL) | 15 µM (≈ 6.7 µg/mL) |  |
| O=[N+]([O-])c1cn2c(n1)OC[C@@H](OC/C=C/c1ccc(-c3ccc(OC(F)F)cc3)cc1)C2 | 0.08 µM (≈ 0.0355 µg/mL) | 4.3 µM (≈ 1.91 µg/mL) |  |
| O=[N+]([O-])c1cn2c(n1)OC[C@@H](OCC#Cc1ccc(-c3ccc(F)cc3)cc1)C2 | 0.035 µM (≈ 0.0138 µg/mL) | 2.7 µM (≈ 1.06 µg/mL) |  |
| O=[N+]([O-])c1cn2c(n1)OC[C@@H](OCC#Cc1ccc(-c3ccc(OC(F)F)cc3)cc1)C2 | 0.14 µM (≈ 0.0618 µg/mL) | 1.8 µM (≈ 0.795 µg/mL) |  |
| O=[N+]([O-])c1cn2c(n1)OC[C@@H](OCC#Cc1cccc(-c3ccc(F)cc3)c1)C2 | 0.04 µM (≈ 0.0157 µg/mL) | 0.88 µM (≈ 0.346 µg/mL) |  |
| O=[N+]([O-])c1cn2c(n1)OC[C@@H](OCC#Cc1cccc(-c3ccc(C(F)(F)F)cc3)c1)C2 | 0.27 µM (≈ 0.12 µg/mL) | 1.3 µM (≈ 0.576 µg/mL) |  |
| O=[N+]([O-])c1cn2c(n1)OC[C@@H](OCC#Cc1cccc(-c3ccc(C(F)(F)F)nc3)c1)C2 | 0.12 µM (≈ 0.0533 µg/mL) | 0.96 µM (≈ 0.427 µg/mL) |  |
| O=[N+]([O-])c1cn2c(n1)OC[C@@H](OCC#Cc1cccc(-c3ccc(OC(F)F)cc3)c1)C2 | 0.09 µM (≈ 0.0397 µg/mL) | 1.4 µM (≈ 0.618 µg/mL) |  |
| O=[N+]([O-])c1cn2c(n1)OC[C@@H](OCC#Cc1ccc(-c3ccc(F)cc3)cn1)C2 | 0.05 µM (≈ 0.0197 µg/mL) | 0.85 µM (≈ 0.335 µg/mL) |  |
| O=[N+]([O-])c1cn2c(n1)OC[C@@H](OCC#Cc1ccc(-c3ccc(C(F)(F)F)cc3)cn1)C2 | 0.02 µM (≈ 0.00889 µg/mL) | 0.75 µM (≈ 0.333 µg/mL) |  |
| O=[N+]([O-])c1cn2c(n1)OC[C@@H](OCC#Cc1ccc(-c3ccc(C(F)(F)F)nc3)cn1)C2 | 0.44 µM (≈ 0.196 µg/mL) | 6.6 µM (≈ 2.94 µg/mL) |  |
| O=[N+]([O-])c1cn2c(n1)OC[C@@H](OCC#Cc1ccc(-c3ccc(OC(F)F)cc3)cn1)C2 | 0.025 µM (≈ 0.0111 µg/mL) | 0.44 µM (≈ 0.195 µg/mL) |  |
| O=[N+]([O-])c1cn2c(n1)OC[C@@H](OCC#Cc1ccc(-c3ccc(F)cc3)nc1)C2 | 0.05 µM (≈ 0.0197 µg/mL) | 1 µM (≈ 0.394 µg/mL) |  |
| O=[N+]([O-])c1cn2c(n1)OC[C@@H](OCC#Cc1ccc(-c3ccc(C(F)(F)F)cc3)nc1)C2 | 0.07 µM (≈ 0.0311 µg/mL) | 0.58 µM (≈ 0.258 µg/mL) |  |
| O=[N+]([O-])c1cn2c(n1)OC[C@@H](OCC#Cc1ccc(-c3ccc(C(F)(F)F)nc3)nc1)C2 | 0.12 µM (≈ 0.0534 µg/mL) | 3.7 µM (≈ 1.65 µg/mL) |  |
| O=[N+]([O-])c1cn2c(n1)OC[C@@H](OCC#Cc1ccc(-c3ccc(OC(F)F)cc3)nc1)C2 | 0.08 µM (≈ 0.0354 µg/mL) | 0.61 µM (≈ 0.27 µg/mL) |  |
